Hits are enriched below; roughly 4.3% of the tested compounds scored in any of these assays.
Hep lipid drop = hepatic lipid droplet formation modulation; AID 1656; inhibition, % at 6.5 µM; AML12 mouse hepatocytes, oleate lipid droplets, BODIPY imaging; actives 0.4% (n = 240,000);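 active = lipid droplet intensity inhibited by at least 50%, with more than 500 cells counted; inconclusive = wells with under 300 cells, treated as cytotoxic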
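Assay system: AML12 mouse liver cells | Compound: 6.5 µM single-point dosing | Schedule: Overnight exposure | Technique: Fluorescence imaging, 20x objective, two fields per well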
CR mimetic SO = caloric restriction mimetics inhibiting age-related superoxide in yeast; S. cerevisiae aged cells, superoxide DHE fluorescence; hits give low values; superoxide response (% of plate mean), % at 10 µM; actives 0.18% (n = 330,000); AID 2690;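 active = superoxide response under a set limit, about three screen SD below normal, cut at about 65% in these data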;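 note: yeast aged for seven days with compound at 30 °C before DHE staining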
SR-BI uptake up = activators of SR-BI mediated HDL lipid uptake; CHO ldlA[mSR-BI] cells, DiI-HDL uptake fluorescence, 3 h; 100 = double the neutral-control signal; activation, % at 12.5 µM; actives 0.096% (n = 320,000); AID 504775;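 active = mean replicate activation of at least 60% and every replicate at or above 60%; inconclusive = mean or all-replicate condition met, but not both; inactive = mean below 60% and not all replicates reaching 60%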
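Assay system: LDL receptor-deficient CHO ldlA cells overexpressing murine SR-BI / Medium: BSA-supplemented, HEPES-buffered Ham's F12, pH 7.4 / Probe or stimulus: DiI-labelled HDL at 10 µg/mL final / Timing: compound with DiI-HDL co-incubation, 3 h at 37 °C / Technique: bottom-read cell fluorescence after medium removal, ex 550/em 595 nm / Measure: HDL uptake via cellular fluorescence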
SMARCA2 act = increases SMARCA2 function in MMTV reporter cells | MG213 cells, MMTV-luciferase reporter, dexamethasone, overnight | activation, % at 9.1 µM | actives 1% (n = 370,000) | AID 652017; in the data active = activation above about 7.8%
AHR act = human AHR activation. P35869. activation, % at 5 µM. AHR-responsive luciferase reporter cells, luminescence. actives 2.5% (n = 320,000); in the data active = activation above about 47%
SR-BI DiI inh = inhibitors of mouse SR-BI mediated HDL lipid uptake | inhibition, % at 12.5 µM | actives 0.96% (n = 320,000) | AID 488896 | ldlA[mSR-BI] CHO cells, DiI-HDL uptake fluorescence, 3 h | Q61009;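 active = mean replicate inhibition of at least 70% and a set share of replicates each scoring 70 or more; inconclusive = meets just one of the two criteria; inactive = fails both criteria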
Target sequence (Q61009 whole entry, looked up): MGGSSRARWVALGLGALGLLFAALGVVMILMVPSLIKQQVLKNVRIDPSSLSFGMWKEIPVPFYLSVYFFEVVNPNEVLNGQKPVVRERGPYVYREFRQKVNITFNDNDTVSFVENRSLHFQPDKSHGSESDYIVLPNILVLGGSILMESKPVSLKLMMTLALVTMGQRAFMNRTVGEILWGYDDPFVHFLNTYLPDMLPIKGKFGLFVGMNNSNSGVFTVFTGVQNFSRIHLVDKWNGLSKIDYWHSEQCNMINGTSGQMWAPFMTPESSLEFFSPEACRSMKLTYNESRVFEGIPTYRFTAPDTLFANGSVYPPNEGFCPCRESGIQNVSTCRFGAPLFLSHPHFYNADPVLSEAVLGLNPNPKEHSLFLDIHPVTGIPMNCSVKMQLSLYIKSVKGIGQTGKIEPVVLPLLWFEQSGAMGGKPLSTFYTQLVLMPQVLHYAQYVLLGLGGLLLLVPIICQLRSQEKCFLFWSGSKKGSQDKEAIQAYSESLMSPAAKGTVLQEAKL
SMARCA2 act conf = SMARCA2 activation, confirmation screen; shares compounds with SMARCA2 act; MG213 cells, MMTV-luciferase with dexamethasone, luminescence, overnight; MG213 cells expressing E1A, Rb sequestered; DMSO wells 0%, reference activator 100%; activation, % at 9.1 µM; actives 30% (n = 3,500); AID 652260;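 active = activation above its plate's cutoff, the mean activation of tested wells plus 3 SD, cut at about 7.9% in these data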
GAL4-VP16 Luc = counter-screen for SMARCA2 activators: GAL4-VP16 luciferase reporter activation | shares compounds with SMARCA2 act | HEK293 GAL4-VP16 pG5luc reporter, luciferase luminescence; scaled: DMSO wells 0%, SAHA wells 100% | activation, % at 9.1 µM | actives 41% (n = 3,500);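 active = activation above the solvent-only control well mean plus 3 SD, averaged across control plates, cut at about 5.2% in these data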
A number is an active result; – = inactive; ? = inconclusive; · = not tested or not shown.

SMILES	Hep lipid drop	CR mimetic SO	SR-BI uptake up	SMARCA2 act	AHR act	SR-BI DiI inh	SMARCA2 act conf	GAL4-VP16 Luc
COC(=O)C1=C(C)N(Cc2ccccc2C(F)(F)F)C(=NCc2ccccc2)NC1c1ccc(Cl)cc1 (stereo unspecified)	·	·	·	–	·	·	·	·
Cc1nnc(NC2=NCCC2)o1	·	–	–	–	–	–	·	·
Cc1cc(Cl)c2oc(C(=O)N3CCN(c4cccc(C)n4)CC3)c(C)c2c1	–	–	–	11.3	–	–	–	14.7
COc1ccc(C(=O)c2sc(Nc3ccccc3F)nc2N)cc1	·	–	·	16	–	·	11	12
Oc1cccc2ccc(/C=C/c3ccccc3Br)nc12	–	–	–	–	–	–	·	·
CN(CC1CCCN(CCc2cccc(C(F)(F)F)c2)C1)C(=O)c1ccco1 (stereo unspecified)	–	–	–	11	–	–	–	–
N#CCC[C@@H]1CC[C@]2(CCCN(C(=O)c3ccco3)C2)O1	·	·	·	–	·	·	·	·
C=CC[C@]12C[C@@]3(O[C@H](c4ccc(C(F)(F)F)cc4)N=C3C[C@H](c3ccc(OC)cc3)[C@H]1C)N(Cc1ccncc1)C2=O	·	·	·	–	·	·	·	·
C(=N\Nc1ccccc1)/c1nc2ccccc2s1	–	–	–	10.4	69.4	–	–	9.0
O=C(COC(=O)c1cccs1)c1ccccc1	·	–	–	–	–	–	·	·
O=C(CSc1nnc(-c2cccnc2)n1-c1ccc(Cl)cc1)Nc1ccccc1-c1ccccc1	·	·	·	–	·	·	·	·
CCC(C)(C)C1CCC(=NNC(=S)Nc2ccccc2)CC1 (stereo unspecified)	–	–	–	8.9	–	–	–	–
COc1ccc(NS(=O)(=O)c2ccc(NC(=S)NC(=O)c3cccc(F)c3)cc2)nn1	–	–	–	8.2	–	–	–	–
CCOc1ccccc1Nc1cc2n(c(=O)n1)CCc1cc(OC)c(OC)cc1-2	–	–	–	12.1	–	–	8.8	7.8
CC(=O)NCCc1ccc(C(=O)COC(=O)c2cccn2C)cc1	·	–	–	9.2	–	–	–	–
CCN(CCN(C)C)C(=O)c1ccc2c(c1NCCO)C(=O)c1ccccc1C2=O	–	–	–	–	–	–	·	·
Cc1cccc(N/C(N)=N/c2nc3c(c(=O)[nH]2)CCCC3)c1	–	–	–	–	–	–	·	·
Cc1cc(F)ccc1-c1cc(C(=O)NCC2CCCCC2)[nH]n1	·	·	·	8.6	·	·	–	–
Cc1ccccc1CN1CCCCC(NC(=O)C(C)(C)C)C1=O (stereo unspecified)	·	·	·	–	·	·	·	·
CC(=O)Oc1ccc(C(=O)Nc2ccccc2NC(=O)c2ccc(OC(C)=O)cc2)cc1	·	–	–	–	–	–	·	·
COc1ccc(C(C(=O)N(C)C2CCCC2)N(Cc2ccc(F)cc2)C(=O)c2csc(N3CCOCC3)n2)cc1OC (stereo unspecified)	·	·	·	–	·	·	·	·
Cc1ccccc1S(=O)Cc1ccc(C(=O)NCCCN2CCCCC2)o1 (stereo unspecified)	–	–	–	12	–	–	–	–
Cc1ccc(C2c3c(n[nH]c3C)C(=O)N2Cc2ccccc2)cc1 (stereo unspecified)	·	·	·	–	·	·	·	·
COc1ccc2c3c([nH]c2c1)[C@]1(NCC3)C(=O)N(C)c2ccc(Cl)cc21	·	·	·	–	·	·	·	·
Cn1cnnc1SCC(=O)Nc1ccc2nc(SCc3ccccc3F)sc2c1	–	–	–	9.9	–	–	–	9.0
SMILES	Hep lipid drop	CR mimetic SO	SR-BI uptake up	SMARCA2 act	AHR act	SR-BI DiI inh	SMARCA2 act conf	GAL4-VP16 Luc
CCCCN(C(=O)Cc1cccs1)c1nnc(-c2cccnc2)s1	–	–	–	11	–	–	7.9	5.5
COc1ccc(-n2cnc(=S)[nH]c2=S)cc1	·	·	–	14	·	–	21	–
COc1cccc(C(=O)Nc2ccc(F)c(F)c2F)c1	·	–	–	9.0	–	–	–	7.9
CC(C)Oc1ccc(C(=O)OCC(=O)c2ccc[nH]2)cc1	·	–	–	12	–	–	9.4	7.3
CN(C)C=Nc1ccc(Cn2cnc3nc4ccc(Cl)cc4cc3c2=O)cc1	·	·	·	–	·	·	·	·
COc1cccc(CNC(=O)[C@H]2CCCN2C(=O)[C@H]2CCCN2C(=O)c2ccccc2C(F)(F)F)c1	·	·	·	–	·	·	·	·
C[C@H](O)[C@@H]1CN2CCc3ccc(-c4ccc5c(c4)OCO5)cc3[C@@H]2C[C@@H]1N(C)C(=O)c1cccc(Cl)c1	·	·	·	–	·	·	·	·
O=C(Nc1ccccc1)OCCN1C(=O)CCC12CCC(c1ccccc1)CC2 (stereo unspecified)	·	·	·	–	·	·	·	·
COc1ccc(-n2c(SCc3ccc([N+](=O)[O-])cc3)nnc2-c2ccco2)cc1	·	·	·	–	·	·	·	·
CCN1CCN(c2ccc(S(=O)(=O)N3CCCCC3)cc2NC(=O)/C=C/c2ccc([N+](=O)[O-])cc2)CC1	·	–	–	15	–	–	23	–
O=c1c2ccccc2oc2cc(C#Cc3ccccn3)ccc12	·	·	–	8.0	–	–	–	9.6
COc1ccc(/C=N\NC(=O)C2CCCC2)cc1Br	–	–	–	9.0	–	–	–	–
Cn1c(=NC(=O)c2cccc([N+](=O)[O-])c2)sc2ccccc21	–	–	–	8.7	–	–	–	14
C=CCC(NCc1ccco1)c1ccc(OC)c(OC)c1 (stereo unspecified)	–	–	–	9.9	–	–	–	–
CC1CCCCN1S(=O)(=O)c1ccc(S(=O)(=O)N2CCCC2)cc1 (stereo unspecified)	–	–	–	8.9	–	–	–	–
O=C(NNC1CC(=O)N(c2ccc3c(c2)OCCO3)C1=O)c1ccccc1 (stereo unspecified)	·	–	–	8.6	–	–	–	–
COc1ccc(C(=O)COC(=O)c2cccs2)cc1	·	–	–	10.9	–	–	–	10.0
Cc1cc(C)nc(N2CCN(C(=O)CSc3nc4ccccc4nc3N3CC(C)OC(C)C3)CC2)n1 (stereo unspecified)	·	·	·	–	·	·	·	·
Cc1ccc(-n2c(SCC(=O)Nc3ccccc3-c3ccccc3)nnc2-c2ccco2)cc1	·	·	·	–	·	·	·	·
COC(=O)c1cc(S(=O)(=O)n2nc(C)cc2C)c(Cl)cc1Cl	–	–	·	·	–	·	·	·
C/C(CC(=O)Nc1ccc2c(c1)OCO2)=N\NC(=O)c1ccccc1N	–	–	–	17	–	–	–	–
C/C(CC(=O)Nc1ccc2c(c1)OCCO2)=N\NC(=O)c1ccccn1	–	–	–	9.5	–	–	–	–
NC(=O)c1c(NC(=O)c2cccnc2)sc2c1CCCC2	–	–	–	–	–	–	·	·
CC(C)c1ccc(/C=C/C(=O)Nc2nncs2)cc1	–	–	·	–	–	·	·	·
Cc1cccc(NC(=S)NC(=O)c2ccc(-c3ccccc3)cc2)n1	–	–	–	11	–	–	10	6.7
